The target in the test is Muscarinic acetylcholine receptor M4 (Rattus norvegicus) (UniProt P08485). Nature of the test: rat M4 positive allosteric modulation check – CHO cells, calcium flux, selectivity assay for M5 PAM discovery project (AID 651935). The method in brief: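 Buffer or medium – HBSS plus HEPES and probenecid, pH 7.4 · Material – rat M4/Gqi5 CHO-K1 cells · Technique – Fluo-4 calcium fluorescence · Schedule – agonist exposure 50 s at 25 °C · Read-out basis – % of maximal acetylcholine response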
Chain of Muscarinic acetylcholine receptor M4 (Rattus norvegicus) (P08485 whole entry, looked up): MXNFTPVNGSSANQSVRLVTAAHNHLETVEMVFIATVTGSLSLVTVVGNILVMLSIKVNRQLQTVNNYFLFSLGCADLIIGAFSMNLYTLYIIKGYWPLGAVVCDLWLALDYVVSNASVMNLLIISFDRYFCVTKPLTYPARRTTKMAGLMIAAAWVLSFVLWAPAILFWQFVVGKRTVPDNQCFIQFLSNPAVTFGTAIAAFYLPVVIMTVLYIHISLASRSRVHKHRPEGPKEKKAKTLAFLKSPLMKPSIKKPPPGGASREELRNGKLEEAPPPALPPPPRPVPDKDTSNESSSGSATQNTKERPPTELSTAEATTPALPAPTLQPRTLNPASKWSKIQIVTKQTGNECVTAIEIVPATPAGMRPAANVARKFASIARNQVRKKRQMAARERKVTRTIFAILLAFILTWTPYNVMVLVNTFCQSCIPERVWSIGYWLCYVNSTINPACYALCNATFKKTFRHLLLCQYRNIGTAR
A general note: A change in cytosolic calcium serves as a functional read-out for many receptors and channels.

Active and inactive are the calls of the source. No rule for the calls is given here.

As to `O=C1C(=O)N(CCOc2ccccc2)c2ccc(OC(F)(F)F)cc21`, the result was inactive.

For the origin of these results see PubChem BioAssay AID651935 (Vanderbilt Specialized Chemistry Center, 2012).
